Measured values from ChEMBL document CHEMBL4513216, “Probing the Open Global Health Chemical Diversity Library for Multistage-Active Starting Points for Next-Generation Antimalarials” (ACS Infect Dis, 2020).

Test: Toxicity liver stage against HepG2, at 10uM
Type: cell-based
Design: test concentration 10 uM, cell line HepG2-A16-CD81EGFP
Details: human, HepG2-A16-CD81EGFP cells; read-out: INHIBITION
In short: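 Uninfected HepG2-A16-CD81EGFP cells, 3 × 10^3 per well, 1536-well, plated on prespotted compound at 10 μM final, parasite-free screening media added to match infected plates; puromycin 10 μM positive, DMSO 0.5% negative; run in parallel with 48 h PbLuc assay at 37 °C, 5% CO2; viability by CellTiter-Glo luminescence, normalized to controls.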

Row | Structure (SMILES) | cytotoxicity at 10 µM
1 | Oc1cccc(-c2cc(CC3(N(CC4CC4)CC4CC4)COC3)no2)c1 | 6.15%
2 | COc1ccc2c(c1)CN(CC1CC1)C(=O)CCN2CC(C)(C)O | -13.9%
3 | O=c1c(NCCc2ccc(O)cc2)c(NCc2ccccn2)c1=O | -2.72%
4 | COc1ccc(CC(=O)Nc2ccc3ncn(C)c(=O)c3c2)cc1 | 1.29%
5 | Cc1ccsc1C(=O)N1CC2CC1(C(=O)NCC1CC1)C2 | -4.78%
6 | NC(=O)N1C[C@@H]2CN(C(=O)c3ccco3)C[C@@H]2C1 | -2.54%
7 | O=C(c1ccoc1)N1CCC2(CC1)COC(COCc1ccccn1)C2 (configuration not stated) | -138%
8 | Cc1cccc(C(=O)N2CCC3(CC2)CC(c2ccccc2)C(=O)N3)c1 (configuration not stated) | 17.8%
9 | Cc1nc(CO[C@@H]2CN(Cc3ccc(F)cc3)[C@@H]3COC[C@@H]32)cs1 | 5.42%
10 | COC[C@@]12CCO[C@@H]1CCN(C(=O)CCc1ccccc1Cl)C2 | 7.69%
11 | CS(=O)(=O)NC[C@]12COC[C@H]1CN(C(=O)c1cnccn1)C2 | 6.3%
12 | CN(Cc1cn2c(n1)CN(C(=O)c1cccn1C)CC2)Cc1ccco1 | 2.75%
13 | CNC(=O)C1Cn2ccnc2C2(CCN(Cc3csc(C)n3)CC2)O1 (configuration not stated) | -151%
14 | CC(C)=CCC/C(C)=C/CC(C)(C)CNCc1ccco1 | -23.7%
15 | CN(C)c1ncc(-c2cc(C(=O)O)n(CC3CC3)c2)cn1 | -9.23%
16 | Cn1cc(CN2CC3(CCN(C(=O)c4cscn4)C3)C2)cn1 | -11.9%
17 | COc1ccc2c(c1)C1(CCN(Cc3ccoc3)CC1)N(C)CC2 | -8.04%
18 | Cc1n[nH]c(C)c1S(=O)(=O)N(C)Cc1nn(C)c(Cl)c1Cl | 0.303%
19 | Cc1cccc2c1cnn2CCC(=O)NCc1csc(C2CC2)n1 | 4.22%
20 | O=C(c1ccnc(C2CCNCC2)c1)N1CCCC(CO)C1 (configuration not stated) | 3.9%
21 | Cc1nccn1[C@@H]1CC[C@@H](NC(=O)Cn2c(C)nc3ccccc32)[C@H]1O | 2.41%
22 | Cc1nc(CC(=O)N2CCC(c3ccn4nccc4n3)CC2)cs1 | -0.956%
23 | COc1cc(CN2CCCC[C@]3(C)NC(=O)CC[C@H]23)ccc1F | -2.32%

Row | Structure (SMILES) | cytotoxicity at 10 µM
24 | Cn1cnc(S(=O)(=O)N2CCCC2c2ccnc3nccn23)c1 (configuration not stated) | 6.28%
25 | CC(C(=O)NC1CC1)n1nc(-c2cccs2)cc(N)c1=O (configuration not stated) | 10.9%
26 | O=C1NC2(CCN(C(=O)CN3CCOCC3)CC2)Nc2ccc(Cl)cc21 | 0.961%
27 | CC(=O)N1CCC(C)(c2nc(C)no2)CC1 | -1.55%
28 | CC(C)N1CCC(c2nccnc2Nc2cnccn2)CC1 | 1.44%
29 | CCc1nnc(Nc2cc(C)nc(C3CCN(c4ccncn4)C3)n2)s1 (configuration not stated) | 4.38%
30 | COCC1CCN(c2cc(C3CN(C)CCO3)nc(C)n2)CC1 (configuration not stated) | 4.71%
31 | CCOc1cc(CNC(=O)NC2CC=CC2)ccc1OC(F)F | -42.4%
32 | CCN(C)S(=O)(=O)NCC(O)c1c(Cl)cccc1Cl (configuration not stated) | 8.17%
33 | CCN(CC)CCn1cc(NC(=O)Nc2ccccc2OC)cn1 | 12.7%
34 | CC(CNS(C)(=O)=O)Oc1cccc(Cl)c1 (configuration not stated) | 4.6%
35 | Cc1ccc(Br)cc1S(=O)(=O)NCCc1nnc[nH]1 | -5.89%
36 | O=C(NC1CCCN(Cc2c(F)cccc2F)C1)c1cnccn1 (configuration not stated) | -1.62%
37 | CCC(NC(=O)CN(C)Cc1ccc(C)o1)c1ccc(C)cc1 (configuration not stated) | 3.97%
38 | COC(=O)C(C)Sc1nnnn1C1CCOCC1 (configuration not stated) | -10.5%
39 | COc1ccc(C(=O)NC2CC2)c(OC)c1 | -3.51%
40 | CCCC(NC(=O)c1cncc(C)c1)c1nnn[nH]1 (configuration not stated) | -15.5%
41 | CNC(=O)C1Cc2ccccc2CN1CCC#N (configuration not stated) | 6.35%
42 | CC(c1ccc(Cl)cc1)N1CCN(CCS(N)(=O)=O)CC1 (configuration not stated) | -1.37%
43 | CSCC(C)(O)CNC(=O)c1ccc(F)cc1Cl (configuration not stated) | -2.79%
44 | Cc1cc(CN2CCc3cncnc3C2)no1 | 5.84%
45 | COc1c(C2CCCN2C(=O)c2ccoc2C)c(C)nn1C (configuration not stated) | 0.243%
46 | CN1CCN(C(=O)c2cnsn2)c2ccc(F)cc21 | 3.47%

Row | Structure (SMILES) | cytotoxicity at 10 µM
47 | CCC(=O)N(CCN(C)C)Cc1ccc(F)c(F)c1 | -4.38%
48 | O=C(Nc1cn[nH]c1)N(CCO)C1CCc2ccccc21 (configuration not stated) | -8.74%
49 | O=C(CCS(=O)(=O)C1CCCC1)NCCc1ccc2c(c1)OCCO2 | -1.29%
50 | O=C(c1ccncc1)N1CCN(c2ccc(F)cc2Cl)CC1 | -140%
51 | COc1ccc(CSCC(O)CO)c(Cl)c1 (configuration not stated) | -142%
52 | Cc1ncsc1C(=O)N1CCN(Cc2ccccc2)CC1C (configuration not stated) | -161%
53 | CN(CC(F)(F)F)C(=O)CN1CCC(c2cc3ccccc3[nH]2)CC1 | 4.93%
54 | CC(Cn1cncn1)NC(=O)NCc1csc(N(C)C)n1 (configuration not stated) | 8.42%
55 | Fc1ccc(C(NCc2nnc(C3CC3)o2)C2CCC2)cc1 (configuration not stated) | -48.1%
56 | Cc1ccc(N2CCCC(NC(=O)Nc3cnn(C)c3)C2=O)cc1 (configuration not stated) | -44%
57 | O=C(NCCCN1CCN(c2ncccn2)CC1)NCC1CCOC1 (configuration not stated) | -56.6%
58 | N#Cc1cc(F)c(NCCc2ccc(F)cc2)c(F)c1 | -60.3%
59 | CNS(=O)(=O)c1cccc(C(C)NCc2nccn2C(C)C)c1 (configuration not stated) | -12.6%
60 | CC(C)N(C)CC(=O)NC1CCc2nccn2C1 (configuration not stated) | 17.8%
61 | CC(=O)c1cccc(OCCCC(=O)N(C)Cc2cccc(O)c2)c1 | -4.58%
62 | Cc1ccc(S(=O)(=O)NC(=O)c2cccc3c2OCCO3)c(C)c1 | 3.25%
63 | CC(C)(O)CN1CCN(C(=O)c2cc3ccccc3c(=O)[nH]2)CC1 | 1.52%
64 | c1c(CN2CCOCC2)nc2n1CCN(CC1CC1)C2 | 2.73%
65 | COCCn1cc2c(n1)C(CNC(=O)c1cc(C)[nH]c1C)OCC2 (configuration not stated) | 8.81%
66 | CCN(C(=O)c1nc2c(s1)CCCN2C)C(C)C | 4.37%
67 | Cc1cc(CN2CC[C@H]3C[C@H](C(=O)N(C)C)O[C@@H]3C2)no1 | -5.53%
68 | Cc1cc2nc(C(=O)NCc3cccnc3N(C)C)cc(C)n2n1 | -5.54%
69 | Cc1nc(NC(=O)N2CCCC(C(C)(C)O)C2)nn1C (configuration not stated) | 13.5%

Row | Structure (SMILES) | cytotoxicity at 10 µM
70 | CNc1nc(N2CCN(C)C(CCO)C2)nc2c1CCC2 (configuration not stated) | 2.66%
71 | COc1ccc(CCC2CCCN(CC(=O)O)C2)cc1 (configuration not stated) | 3.38%
72 | CC(C)Oc1cc(N2CCC3(CC2)[C@H](O)C[C@@H]3O)nc(N)n1 | -0.335%
73 | CCNc1ncc(CN2C[C@H](C3CC3)[C@@H](N)C2)cn1 | -40%
74 | Cc1cc(C(F)(F)F)cc(N2CCN(Cc3ccccc3)CC(O)C2)n1 (configuration not stated) | 0.165%
75 | CN1CCC(C(=O)NCCC2CN(c3cnn(C)c(=O)c3)CCO2)CC1 (configuration not stated) | 5.75%
76 | Cc1ccc(C)c(CN2CCCn3nc(CNS(C)(=O)=O)cc3C2)c1 | -4.64%
77 | CN(C)CCN1CC(C(=O)NCc2cn3cccnc3n2)CC1=O (configuration not stated) | -4.29%
78 | Cc1cc(C)n(-c2ccc(C(=O)NCC(CO)Cc3cccs3)cc2)n1 (configuration not stated) | 6.64%
79 | O=S1(=O)C[C@@H]2[C@H](C1)N(Cc1cccc(O)c1)CCN2CC1CC1 | 1.79%
80 | O=C(CSCC1CC1)N1CCCN(Cc2ccc(F)cc2)CC1 | 3.54%
81 | CCCc1cc(NCc2cc(C)on2)n2nccc2n1 | -6.85%
82 | CCn1c(C)nnc1SCCNC(=O)c1cnc(C(C)(C)C)nc1O | -6.14%
83 | O=C(CC1COCCN1)NCCc1noc(-c2ccccc2)n1 (configuration not stated) | 3.05%
84 | COc1ccccc1OC1CCN(C(=O)CCCN2CCOCC2)CC1 | -177%
85 | c1ccc(Cn2cc(CNc3ncnc4c3CCNCC4)cn2)cc1 | 1.99%
86 | CCN1CCc2[nH]cnc2C12CCN(Cc1ccc3nsnc3c1)CC2 | 3.72%
87 | Cc1nc(N2CCN(S(C)(=O)=O)CC2)cc(-n2cnc(C)c2C)n1 | -5.83%
88 | O=C(CCc1cc(O)no1)N1CCCC(OCc2cccnc2)C1 (configuration not stated) | -12.7%
89 | COc1ccc(-n2ncc(C(C)NC3CCOCC3)c2C)cc1 (configuration not stated) | 2.77%
90 | O=C(Cn1cccnc1=O)NC(Cc1cccs1)c1ccccn1 (configuration not stated) | -2.03%
91 | O=c1oc(-c2ccc(F)cc2)nn1CN1CCCCC1 | -4.35%
92 | CCc1nnc2n1CCN(C(=O)c1cc3ccc(C)cc3[nH]1)C2 | -4.87%

Row | Structure (SMILES) | cytotoxicity at 10 µM
93 | COc1cccc(S(=O)(=O)NC(=O)CCC2CCCC2)c1 | 0.428%
94 | Cc1[nH]nc2ncc(C(=O)N3CCN(CCC(C)C)CC3)cc12 | 0.977%
95 | Cc1occc1C(=O)N1CCCN(Cc2nccn2C)CC1 | -1.56%
96 | Cc1cc(C)n(CC2CN(c3ccc(C#N)cn3)CCO2)n1 (configuration not stated) | -1.56%
97 | Cc1cccc(-c2nc(CNC3CCc4ncnn4C3)no2)c1 (configuration not stated) | -2.09%
98 | CCc1nnc2n1CCN(Cc1cc(Cl)c3c(c1)OCCCO3)C2 | -5.83%
99 | CCC(=O)NCC(=O)NCC1CCN(c2cc(Cl)ccc2C)C1 (configuration not stated) | -13.2%
100 | COC(=O)C(c1ccccc1)N(C)C(=O)c1ccnc(C)n1 (configuration not stated) | 1.4%
101 | CC(C)(C)c1n[nH]c(C2CN(C(=O)Cn3ccccc3=O)CCO2)n1 (configuration not stated) | -1.22%
102 | CCn1ccnc1CN1CCC(N(C)Cc2ncc(C)o2)C1 (configuration not stated) | -7.48%
103 | CN(C)CC1CN(Cc2nnc(-c3ccccc3Cl)o2)CCO1 (configuration not stated) | 1.56%
104 | CCOCCN1CCn2c(C)nnc2C1 | 3.34%
105 | CCc1n[nH]c(C2CN(CCc3ccncc3)CCO2)n1 (configuration not stated) | 2.17%
106 | Cc1cc(C)n(C2CCCN(C(=O)c3ccc(NC4CC4)nc3)C2)n1 (configuration not stated) | 5.25%
107 | COc1ccc(F)cc1-c1ccccc1CC1CNCCNC1=O (configuration not stated) | 3.48%
108 | Cn1ccc(C(=O)NC2CCC23CCN(Cc2cccnc2)CC3)c1 (configuration not stated) | -12.1%
109 | Cc1ccc(CN2CCc3onc(C(=O)N4CCCC4)c3C2)o1 | 6.28%
110 | C[C@H]1C(=O)NC[C@H]2CN(Cc3cccc(F)c3)C[C@H]21 | 0.964%
111 | COC[C@@]12CCO[C@@H]1CCN(Cc1ccccc1F)C2 | -12.9%
112 | COCC1COCCC12CCN(Cc1cccs1)CC2 (configuration not stated) | 6.13%
